Results as given in ChEMBL document CHEMBL1821678, “Synthesis and bio-activity evaluation of tetraphenyl(phenylamino) methylene bisphosphonates as antioxidant agents and as potent inhibitors of osteoclasts in vitro” (Eur J Med Chem, 2011).
≈ marks a conversion by molar mass, not a printed value.

How the values were obtained:
[1] = test system: Liver; assay: Antioxidant activity in rat liver cells assessed as inhibition of Fe(2+)-asocrbate complex system-induced lipid peroxidation by TBARS assay; format: functional, cell-based
In short: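 Lipid peroxidation in rat liver cells induced by Fe2+–ascorbate complex; measured as thiobarbituric acid reacting substances (TBARS). Vitamin C standard; IC50 derived.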

[2] = test system: Osteoclast; assay: In-vitro antibone resorptive activity Sprague-Dawley rat pup long bone osteoclasts assessed as compound concentration causing inhibition of bone resorption after 24 hrs by MTT assay; format: functional
In short: (§1)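 Osteoclasts scraped from long bones of 1–2-day-old Sprague–Dawley rat pups into Hepes-buffered DMEM with 7–10% heat-inactivated FCS; attached 30 min to bovine cortical bone slices, unattached cells rinsed off. Treated at 10, 50, 100 and 250 μM, 37 °C, 5% CO2; harvested at 24, 48, 72 h; MTT viability read at 492 nm, triplicates; inhibitory ratio reported. Alendronate reference.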

[3] = test system: Osteoclast; assay: In-vitro antibone resorptive activity Sprague-Dawley rat pup long bone osteoclasts assessed as compound concentration causing inhibition of bone resorption after 48 hrs by MTT assay; format: functional; in short: as §1
[4] = test system: Osteoclast; assay: In-vitro antibone resorptive activity Sprague-Dawley rat pup long bone osteoclasts assessed as compound concentration causing inhibition of bone resorption after 72 hrs by MTT assay; format: functional; in short: as §1
[5] = test system: Radical scavenging activity; assay: Antioxidant activity assessed as DPPH free radical scavenging activity after 30 mins; format: functional
In short: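 DPPH (85 μM) added to medium containing a range of test concentrations; incubated 30 min at room temperature; decrease in absorbance read at 518 nm. Ascorbic acid served as reference for maximal decrease. Activity expressed as % inhibition of DPPH absorbance relative to standard; IC50 derived.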

[6] = Antioxidant activity assessed as potassium ferricyanide ion reducing power after 20 mins by spectrophotometry; format: functional
In short: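 Compounds (50–100 μM) mixed with phosphate buffer (0.2 M, pH 6.6) and 1% potassium ferricyanide, 50 °C for 20 min; 10% TCA added, centrifuged; upper layer diluted with water plus 0.1% ferric chloride; absorbance at 700 nm, higher absorbance = greater reducing power. Vitamin C standard.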

Row | SMILES | IC50 [1] [µg/mL] | Concentration causing inhibition of bone resorption [2] [µM] | Concentration causing inhibition of bone resorption [3] [µM] | inhibitory concentration [4] [µM] | IC50 [5] [µg/mL] | IC50 [6] [µg/mL] | INH [2] [µM] | INH [3] [µM]
1 | O=[N+]([O-])c1cc(NC(P(=O)(Oc2ccccc2)Oc2ccccc2)P(=O)(Oc2ccccc2)Oc2ccccc2)ccc1F | 78.5 (≈ 124 µM) | 31.2 | 19.1 | 8.1 | 30.1 (≈ 47.4 µM) | 2.27 (≈ 3.58 µM) |  | 
2 | COc1ccc(NC(P(=O)(Oc2ccccc2)Oc2ccccc2)P(=O)(Oc2ccccc2)Oc2ccccc2)cc1 | 89.8 (≈ 149 µM) | 138.7 | 102.6 | 67.7 | 40.7 (≈ 67.7 µM) | 2.73 (≈ 4.54 µM) |  | 
3 | O=P(Oc1ccccc1)(Oc1ccccc1)C(Nc1ccc(Cl)cc1)P(=O)(Oc1ccccc1)Oc1ccccc1 | 87.5 (≈ 144 µM) | 191.4 | 140.3 | 71.8 | 41.5 (≈ 68.5 µM) | 2.71 (≈ 4.47 µM) |  | 
4 | O=P(Oc1ccccc1)(Oc1ccccc1)C(Nc1ccc(F)cc1)P(=O)(Oc1ccccc1)Oc1ccccc1 | 86.2 (≈ 146 µM) | 126.1 | 89.1 | 56.4 | 48.2 (≈ 81.8 µM) | 2.86 (≈ 4.85 µM) |  | 
5 | O=[N+]([O-])c1cccc(NC(P(=O)(Oc2ccccc2)Oc2ccccc2)P(=O)(Oc2ccccc2)Oc2ccccc2)c1 | 85.7 (≈ 139 µM) | 49.6 | 28.8 | 14.6 | 39.6 (≈ 64.2 µM) | 2.09 (≈ 3.39 µM) |  | 
6 | O=P(Oc1ccccc1)(Oc1ccccc1)C(Nc1ccc(F)c(Cl)c1)P(=O)(Oc1ccccc1)Oc1ccccc1 | 80.6 (≈ 129 µM) | 32.7 | 21.6 | 10.4 | 32.9 (≈ 52.7 µM) | 2.14 (≈ 3.43 µM) |  | 
7 | Cc1ncc(NC(P(=O)(Oc2ccccc2)Oc2ccccc2)P(=O)(Oc2ccccc2)Oc2ccccc2)s1 | 75.2 (≈ 127 µM) | 88.4 | 64.2 | 48.8 | 58.4 (≈ 98.6 µM) | 3.01 (≈ 5.08 µM) |  | 
8 | O=[N+]([O-])c1ncc(NC(P(=O)(Oc2ccccc2)Oc2ccccc2)P(=O)(Oc2ccccc2)Oc2ccccc2)s1 | 97.9 (≈ 157 µM) | 106.6 | 87.7 | 51.6 | 48.6 (≈ 77.9 µM) | 3.54 (≈ 5.68 µM) |  | 
9 | O=P(Oc1ccccc1)(Oc1ccccc1)C(Nc1cccc2ncsc12)P(=O)(Oc1ccccc1)Oc1ccccc1 | 84.9 (≈ 135 µM) | 125.9 | 95.9 | 54.5 | 47.9 (≈ 76.2 µM) | 2.44 (≈ 3.88 µM) |  | 
10 | NCCCC(O)(P(=O)(O)O)P(=O)(O)O [ALENDRONIC ACID] |  |  |  | 20.4 |  |  | 52.7 | 29.6
11 | O=C1O[C@H]([C@@H](O)CO)C(O)=C1O [ASCORBIC ACID] | 75.2 (≈ 427 µM) |  |  |  | 32.2 (≈ 183 µM) | 2.51 (≈ 14.3 µM) |  | 
12 | O=P(Oc1ccccc1)(Oc1ccccc1)C(Nc1ccccc1)P(=O)(Oc1ccccc1)Oc1ccccc1 [TETRAPHENYL(PHENYLAMINO)METHYLENE DIPHOSPHONATE] | 96 (≈ 168 µM) | 201.6 | 168.2 | 104.4 | 80.6 (≈ 141 µM) | 3.12 (≈ 5.46 µM) |  | 
